Holding throughout (assay type): functional, cell-based
One test has as its system CAKI-1. In words: Cytotoxicity against human Caki1 cells after 24 hrs by MTT assay. The following applies: CAKI-1, 24 h. Summed up:
(§1)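 ATCC cells kept adherent at 37 °C, 5% CO2 (A549: F12K + 10% FBS; HepG2, MCF-7: MEM + 1 mM pyruvate + 10% FBS; CAKI 1: McCoy's + 10% FBS). Seeded and grown 24 h, then exposed 24 h to compounds in FBS-free medium (final DMSO 0.25%). PBS wash, MTT 0.5 mg/mL in phenol-red-free MEM for 3 h at 37 °C, formazan dissolved in DMSO, read at A540. Two experiments in triplicate; IC50 derived.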
For orientation: Tetrazolium assays rely on reduction of a dye to a coloured formazan, in cell work by metabolically active cells.

The next test relates to HepG2. In words: Cytotoxicity against human HepG2 cells after 24 hrs by MTT assay. The note with it: HepG2, 24 h. In a few lines:
as §1

For the next test, the system named is A549. In words: Cytotoxicity against human A549 cells after 24 hrs by MTT assay. The note with it: A549, 24 h. In a few lines: as §1
The next test concerns MCF7. In words: Cytotoxicity against human MCF7 cells after 24 hrs by MTT assay. The note with it: MCF7, 24 h. In a few lines:
as §1

Each structure is given as a SMILES string.

As usually defined, the IC50 is the concentration at which inhibition is half-maximal. A low value points to greater potency in that assay. For the compound `CC(=O)OC(C)(C)/C=C/C(=O)[C@](C)(O)[C@H]1[C@H](O)C[C@@]2(C)[C@@H]3CC=C4[C@H](C[C@H](O)C(=O)C4(C)C)[C@]3(C)C(=O)C[C@]12C` [CUCURBITACIN B], the IC50 in the test with CAKI-1 was 7.1 µM; in the test with HepG2 it was 0.76 µM; with A549, 46.6 µM; in the test with MCF7, 0.78 µM.

Consider `CC(=O)O[C@H](C[C@@H](OC(C)=O)C(C)(C)O)[C@@H](C)[C@H]1CC[C@@]2(C)[C@@H]3CC=C4[C@@H](CCC(=O)C4(C)C)[C@]3(C)CC[C@]12CO` [LEUCOPAXILLONE A], for which the IC50 with CAKI-1 was 108 µM; in the test with HepG2, 96.7 µM; in the test on A549, greater than 300 µM; in the test on MCF7, 7.94 µM.

Regarding `CC(=O)O[C@H](C[C@@H](OC(C)=O)C(C)(C)O)[C@@H](C)[C@H]1CC[C@@]2(C)[C@@H]3CC=C4[C@@H](CCC(=O)C4(C)C)[C@]3(C)[C@]3(O)C[C@]12CO3` [LEUCOPAXILLONE B], the IC50 was 30.3 µM with CAKI-1, 86.9 µM with HepG2, 155 µM with A549 and 86.9 µM with MCF7.

The values above are taken from ChEMBL document CHEMBL1148942, “Cucurbitane triterpenoids from Leucopaxillus gentianeus” (J Nat Prod, 2004).
